# Assays:
# [1] = target: T1, Voltage-dependent L-type calcium channel subunit alpha-1C (Oryctolagus cuniculus, UniProt P15381); test: Selectivity index was measured as the IC50 needed to depress the heart beat divided by IC50 needed to block [Ca2+] contractions in rabbit aortic strips; type: functional, tissue-based, Aorta
# Oryctolagus cuniculus [2] = species: Oryctolagus cuniculus; test: Blockade of calcium-evoked contractions evaluated in depolarized rabbit aortic strips; type: functional; conditions: Aorta
# Outline: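 Male New Zealand rabbit thoracic aorta, helicoidal strips, 2.5 g preload, Krebs–bicarbonate, 37 °C, 95% O2/5% CO2, pH 7.4. After 1 h equilibration, depolarized with 35 mM K+; 1.5 mM Ca2+ added 10 min later, repeated until reproducible. Compound at increasing concentrations from 20 min before and during Ca2+ addition; responses normalized to initial tension; IC50 by Finney method.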
# Oryctolagus cuniculus [3] = species: Oryctolagus cuniculus; test: Recovery of the initial contraction of rabbit aortic strips, blocked at 10e-7 M concentration.; conditions: Aorta
# Oryctolagus cuniculus [4] = species: Oryctolagus cuniculus; test: Relative potency evaluated (relative potency = IC50 of compound / IC50 of nifedipine) in rabbit; type: functional
# Oryctolagus cuniculus [5] = species: Oryctolagus cuniculus; test: Inhibition of electrically stimulated rabbit left atria contraction.; type: functional
# Outline: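 Rabbit left atria electrically driven (1 Hz, 10 ms, twice threshold voltage), equilibrated 1–1.5 h. Compounds added cumulatively (10^-10–10^-6 M), diluted from DMSO stocks into Krebs–Henseleit, final DMSO <0.1%. Isometric force recorded; IC50 from contractile force relative to initial control values, with 95% confidence limits.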
# Oryctolagus cuniculus [6] = species: Oryctolagus cuniculus; test: Relative potency was evaluated. (relative potency = IC50 of compound / IC50 of nifedipine); type: functional
# [7] = target: T1, Voltage-dependent L-type calcium channel subunit alpha-1C; test: Blockade of calcium-evoked contractions in depolarized aortic strips; type: functional, tissue-based, Aorta
# T1 sequence (P15381 whole entry): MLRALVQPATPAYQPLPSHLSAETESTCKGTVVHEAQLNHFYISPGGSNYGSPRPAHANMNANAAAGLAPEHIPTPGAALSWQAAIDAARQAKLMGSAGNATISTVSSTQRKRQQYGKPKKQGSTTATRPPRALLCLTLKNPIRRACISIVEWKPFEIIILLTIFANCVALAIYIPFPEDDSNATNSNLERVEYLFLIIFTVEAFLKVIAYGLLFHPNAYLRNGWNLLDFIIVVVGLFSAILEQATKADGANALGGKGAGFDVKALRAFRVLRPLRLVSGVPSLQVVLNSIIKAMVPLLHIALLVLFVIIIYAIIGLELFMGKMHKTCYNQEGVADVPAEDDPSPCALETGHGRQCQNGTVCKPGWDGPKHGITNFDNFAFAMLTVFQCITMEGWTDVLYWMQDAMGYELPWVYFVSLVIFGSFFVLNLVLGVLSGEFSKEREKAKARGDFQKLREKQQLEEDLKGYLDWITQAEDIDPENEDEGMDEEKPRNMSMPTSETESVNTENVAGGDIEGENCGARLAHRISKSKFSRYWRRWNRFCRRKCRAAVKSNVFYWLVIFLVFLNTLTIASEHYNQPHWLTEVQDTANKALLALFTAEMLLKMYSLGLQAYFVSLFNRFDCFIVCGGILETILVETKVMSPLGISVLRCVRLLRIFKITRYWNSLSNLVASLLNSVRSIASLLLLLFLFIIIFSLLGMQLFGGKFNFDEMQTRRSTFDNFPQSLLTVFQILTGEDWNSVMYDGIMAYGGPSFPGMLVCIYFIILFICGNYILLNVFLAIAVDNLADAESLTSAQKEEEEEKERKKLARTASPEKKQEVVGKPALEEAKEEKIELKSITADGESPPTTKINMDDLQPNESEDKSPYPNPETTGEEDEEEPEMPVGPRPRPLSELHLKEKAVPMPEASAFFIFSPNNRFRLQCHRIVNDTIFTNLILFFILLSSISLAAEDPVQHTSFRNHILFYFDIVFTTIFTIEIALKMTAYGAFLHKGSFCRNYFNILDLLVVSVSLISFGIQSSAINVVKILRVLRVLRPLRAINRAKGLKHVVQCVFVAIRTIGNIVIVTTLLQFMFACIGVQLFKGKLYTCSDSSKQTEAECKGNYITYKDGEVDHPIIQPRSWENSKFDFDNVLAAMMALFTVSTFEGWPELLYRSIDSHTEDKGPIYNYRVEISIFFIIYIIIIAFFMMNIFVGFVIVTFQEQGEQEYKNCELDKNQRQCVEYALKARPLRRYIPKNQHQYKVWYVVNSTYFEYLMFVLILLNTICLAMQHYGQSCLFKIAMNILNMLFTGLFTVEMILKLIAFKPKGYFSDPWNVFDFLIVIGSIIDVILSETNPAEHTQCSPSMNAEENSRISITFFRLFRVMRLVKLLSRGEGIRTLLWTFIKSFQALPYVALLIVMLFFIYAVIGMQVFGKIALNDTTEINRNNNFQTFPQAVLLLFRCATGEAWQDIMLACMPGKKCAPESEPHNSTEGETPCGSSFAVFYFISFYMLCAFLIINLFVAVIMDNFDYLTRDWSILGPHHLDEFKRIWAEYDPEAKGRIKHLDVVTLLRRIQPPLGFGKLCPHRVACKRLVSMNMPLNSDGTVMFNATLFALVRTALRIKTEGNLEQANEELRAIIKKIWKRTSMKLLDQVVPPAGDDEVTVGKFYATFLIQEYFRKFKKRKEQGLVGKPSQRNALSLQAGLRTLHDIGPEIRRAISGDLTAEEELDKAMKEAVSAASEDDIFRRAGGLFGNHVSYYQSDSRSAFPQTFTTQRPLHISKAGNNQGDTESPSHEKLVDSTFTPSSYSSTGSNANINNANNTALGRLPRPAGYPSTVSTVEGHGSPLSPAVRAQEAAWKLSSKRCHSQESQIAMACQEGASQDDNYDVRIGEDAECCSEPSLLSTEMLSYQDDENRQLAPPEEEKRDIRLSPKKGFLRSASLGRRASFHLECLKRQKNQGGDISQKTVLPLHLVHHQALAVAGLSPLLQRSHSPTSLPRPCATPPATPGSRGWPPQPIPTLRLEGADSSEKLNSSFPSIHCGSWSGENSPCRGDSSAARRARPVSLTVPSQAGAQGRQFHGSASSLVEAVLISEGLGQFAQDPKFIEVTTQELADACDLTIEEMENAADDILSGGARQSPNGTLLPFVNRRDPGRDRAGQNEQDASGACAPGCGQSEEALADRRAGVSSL
SMILES,Selectivity index [1],IC50 (Oryctolagus cuniculus [2]) [nM],Recovery (Oryctolagus cuniculus [3]) [%],Relative potency (Oryctolagus cuniculus [4]),IC50 (Oryctolagus cuniculus [5]) [nM],Relative potency (Oryctolagus cuniculus [6]),IC50 [7] [nM]
CCO/C(O)=C1\C(C)=NC(C)=C(C(=O)OCCCN2C(=O)c3ccccc3S2(=O)=O)C1c1ccccc1C(F)(F)F (configuration not stated),163,0.8,1.2,3.6,124,–,–
CC1=NC(C)=C(C(=O)OCCN2C(=O)c3ccccc3S2(=O)=O)C(c2cccc(Cl)c2Cl)/C1=C(\O)OCC1CCCCO1 (configuration not stated),–,11.1,–,0.3,–,–,–
CCO/C(O)=C1\C(C)=NC(C)=C(C(=O)OCCN2C(=O)c3ccccc3S2(=O)=O)C1c1cccc(Cl)c1Cl (configuration not stated),–,4,–,0.7,–,–,–
CC1=NC(C)=C(C(=O)OCN2C(=O)c3ccccc3S2(=O)=O)C(c2ccccc2C(F)(F)F)/C1=C(\O)OCC1CCCCO1 (configuration not stated),–,–,–,–,–,0.8,3.6
CC1=NC(C)=C(C(=O)OCCN2C(=O)c3ccccc3S2(=O)=O)C(c2ccccc2Cl)/C1=C(\O)OC(C)C (configuration not stated),–,3.1,–,0.9,–,–,–
CC1=NC(C)=C(C(=O)OCCN2C(=O)c3ccccc3S2(=O)=O)C(c2ccccc2C(F)(F)F)/C1=C(\O)OCC1CCCO1 (configuration not stated),–,2.5,–,1.2,–,–,–
CC1=NC(C)=C(C(=O)OCN2C(=O)c3ccccc3S2(=O)=O)C(c2ccccc2Cl)/C1=C(\O)OCC1CCCO1 (configuration not stated),–,–,–,–,–,0.3,10.1
CC1=NC(C)=C(C(=O)OCCCN2C(=O)c3ccccc3S2(=O)=O)C(c2cccc([N+](=O)[O-])c2)/C1=C(\O)OC(C)C (configuration not stated),205,1,1.6,2.9,210,–,–
COCCO/C(O)=C1\C(C)=NC(C)=C(C(=O)OCCCN2C(=O)c3ccccc3S2(=O)=O)C1c1ccccc1[N+](=O)[O-] (configuration not stated),–,2.7,–,1.1,–,–,–
CC1=NC(C)=C(C(=O)OCCN2C(=O)c3ccccc3S2(=O)=O)C(c2ccccc2Cl)/C1=C(\O)OC(C)(C)C (configuration not stated),–,4.5,–,0.6,–,–,–
COCCO/C(O)=C1\C(C)=NC(C)=C(C(=O)OCCN2C(=O)c3ccccc3S2(=O)=O)C1c1cccc(Cl)c1Cl (configuration not stated),–,7,–,0.4,–,–,–
CC1=NC(C)=C(C(=O)OCCCN2C(=O)c3ccccc3S2(=O)=O)C(c2cccc([N+](=O)[O-])c2)/C1=C(\O)OCC1CCCO1 (configuration not stated),–,10.5,–,0.3,–,–,–
COCCO/C(O)=C1\C(C)=NC(C)=C(C(=O)OCCCN2C(=O)c3ccccc3S2(=O)=O)C1c1ccccc1C(F)(F)F (configuration not stated),16,1.4,18.3,2.1,21.8,–,–
COCCO/C(O)=C1\C(C)=NC(C)=C(C(=O)OCN2C(=O)c3ccccc3S2(=O)=O)C1c1cccc(Cl)c1Cl (configuration not stated),–,–,–,–,–,1,2.9
CC1=NC(C)=C(C(=O)OCCN2C(=O)c3ccccc3S2(=O)=O)C(c2ccccc2C(F)(F)F)/C1=C(\O)OCC1CCCCO1 (configuration not stated),–,25.5,–,0.1,–,–,–
CO/C(O)=C1\C(C)=NC(C)=C(C(=O)OCCCN2C(=O)c3ccccc3S2(=O)=O)C1c1cccc([N+](=O)[O-])c1 (configuration not stated),–,2.6,–,1.1,–,–,–
COCCO/C(O)=C1\C(C)=NC(C)=C(C(=O)OCCN2C(=O)c3ccccc3S2(=O)=O)C1c1cccc([N+](=O)[O-])c1 (configuration not stated),–,28.8,–,0.1,–,–,–
COCCO/C(O)=C1\C(C)=NC(C)=C(C(=O)OCCN2C(=O)c3ccccc3S2(=O)=O)C1c1ccccc1C(F)(F)F (configuration not stated),–,1.4,–,2.1,–,–,–
CC1=NC(C)=C(C(=O)OCCN2C(=O)c3ccccc3S2(=O)=O)C(c2ccccc2[N+](=O)[O-])/C1=C(\O)OC(C)(C)C (configuration not stated),41,0.7,0.2,4.1,28.5,–,–
CCO/C(O)=C1\C(C)=NC(C)=C(C(=O)OCCCN2C(=O)c3ccccc3S2(=O)=O)C1c1cccc([N+](=O)[O-])c1 (configuration not stated),–,1.9,–,1.5,–,–,–
CCO/C(O)=C1\C(C)=NC(C)=C(C(=O)OCCN2C(=O)c3ccccc3S2(=O)=O)C1c1cccc([N+](=O)[O-])c1 (configuration not stated),–,2.6,–,1.1,–,–,–
CCO/C(O)=C1\C(C)=NC(C)=C(C(=O)OCN2C(=O)c3ccccc3S2(=O)=O)C1c1cccc([N+](=O)[O-])c1 (configuration not stated),–,–,–,–,–,0.1,3.3
CC1=NC(C)=C(C(=O)OCCCN2C(=O)c3ccccc3S2(=O)=O)C(c2cccc(Cl)c2Cl)/C1=C(\O)OCC1CCCCO1 (configuration not stated),–,4,–,0.7,–,–,–
CC1=NC(C)=C(C(=O)OCCCN2C(=O)c3ccccc3S2(=O)=O)C(c2ccccc2[N+](=O)[O-])/C1=C(\O)OCC1CCCO1 (configuration not stated),–,6.8,–,0.4,–,–,–
CC1=NC(C)=C(C(=O)OCCCN2C(=O)c3ccccc3S2(=O)=O)C(c2ccccc2C(F)(F)F)/C1=C(\O)OCC1CCCO1 (configuration not stated),–,3.7,–,0.8,–,–,–
